# Results collected from several papers.
# Lines come from different studies, so protocols differ.
# FLT3 D835H: Receptor-type tyrosine-protein kinase FLT3 (FLT3, Homo sapiens, UniProt P36888, D835H)
# FLT3 D835V/ITD: Receptor-type tyrosine-protein kinase FLT3 (FLT3, Homo sapiens, UniProt P36888, D835V/ITD)
# FLT3 autoinhibited: Receptor-type tyrosine-protein kinase FLT3, autoinhibited (FLT3, Homo sapiens, UniProt P36888)
# FLT3: Receptor-type tyrosine-protein kinase FLT3 (FLT3, Homo sapiens, UniProt P36888)
# FLT3 R834Q: Receptor-type tyrosine-protein kinase FLT3 (FLT3, Homo sapiens, UniProt P36888, R834Q)
# FLT3 F691L/ITD: Receptor-type tyrosine-protein kinase FLT3 (FLT3, Homo sapiens, UniProt P36888, F691L/ITD)
SMILES,target,assay,setting,remaining binding [%]
Nc1ncc2c(n1)-c1c([nH]c3ccc(C#CC4CC4)cc13)CCCC2,FLT3 D835H,"binding, competition with immobilised ligand",1 µM,88
O=C(c1ccc(Nc2nccc(-c3cc4ccccc4s3)n2)cc1)N1CCC(N2CCCC2)CC1,FLT3 D835V/ITD,"binding, competition with immobilised ligand",1 µM,8.3
O=C(NCC1CCOCC1)c1n[nH]cc1NC(=O)c1c(F)cccc1F,FLT3 autoinhibited,"binding, competition with immobilised ligand",1 µM,78
COc1ncc2cc3ccccc3nc2c1C#N,FLT3,"cell-free assay, competition with immobilised ligand",5 µM,91
CCS(=O)(=O)c1cc2cc(C[C@@](O)(CC(C)(C)c3ccc(F)cc3C(N)=O)C(F)(F)F)[nH]c2cn1,FLT3 D835V/ITD,"cell-free assay, competition with immobilised ligand",1 µM,73
O=C(NCCCN1CCOCC1)c1ccc(Nc2ncc(Cl)c(-c3ccc(Cl)s3)n2)cc1,FLT3 D835V/ITD,"binding, competition with immobilised ligand",1 µM,1.8
C[C@H]1CCN(c2nccc(-c3cnn4ncccc34)n2)C1,"Receptor-type tyrosine-protein kinase FLT3 (FLT3, Homo sapiens, UniProt P36888, D835Y)",binding,1 µM,81
Cc1cc(-n2nc(Cc3cc(F)cc(C(F)(F)F)c3)nc2C)ccc1C(N)=O,FLT3 autoinhibited,"cell-free assay, competition with immobilised ligand",1 µM,100
Cc1cnn2ncc(-c3ccnc(N(C)C)n3)c2c1,FLT3,binding,1 µM,98
CCCCN(CCCC)C(=O)CN1C[C@H](c2cc(OC)c3c(c2)OCO3)[C@@H](C(=O)O)[C@@H]1CC(C)(C)CCC,FLT3 autoinhibited,"cell-free assay, competition with immobilised ligand",1 µM,76
C[C@@H](c1ccc(-n2cnc3c(N)ncnc32)cc1)N1CCc2nn(C)c(Cc3ccccc3)c2C1=O,FLT3 D835H,"binding, competition with immobilised ligand",0.1 µM,94
O=C(c1ccc(Nc2ncc(Cl)c(-c3cc4ccccc4s3)n2)cc1)N1CCC(N2CCCC2)CC1,"Receptor-type tyrosine-protein kinase FLT3 (FLT3, Homo sapiens, UniProt P36888, N841I)","binding, competition with immobilised ligand",1 µM,0
NS(=O)(=O)c1cc(NC(=O)Cc2ccccc2)ccc1Oc1cccc(Cl)c1,"Receptor-type tyrosine-protein kinase FLT3 (FLT3, Homo sapiens, UniProt P36888, D835V)","cell-free assay, competition with immobilised ligand",1 µM,86
Cc1cnc(Nc2ccc(C(=O)N3CCC(N4CCCC4)CC3)cc2)nc1-c1cc2ccccc2s1,FLT3 R834Q,"binding, competition with immobilised ligand",1 µM,6.2
CN(C)c1ncc(F)c(-c2cnn3ncccc23)n1,FLT3 D835H,binding,1 µM,86
O=C(c1ccc(Nc2ncc(Cl)c(-c3ccc(Cl)s3)n2)cc1)N1CCC(N2CCCC2)CC1,FLT3 R834Q,"binding, competition with immobilised ligand",1 µM,5.3
C[C@H](NC(=O)c1cnc2n1[C@](C)(Cc1ccc(C#N)cc1)C(=O)N2c1cc(Cl)c(F)c(Cl)c1)C(=O)NC1(c2ccccn2)CC1,"Receptor-type tyrosine-protein kinase FLT3 (FLT3, Homo sapiens, UniProt P36888, K663Q)","cell-free assay, competition with immobilised ligand",1 µM,100
CNC(=O)[C@@H]1CC[C@@H](n2c(-c3ccc4cnccc4c3)nc3ccc(C(=O)NCc4cccc(C(N)=O)c4)cc32)C1,FLT3 D835H,"binding, competition with immobilised ligand",1 µM,100
c1cncc(-c2cccc(Nc3nccc(NC4CCCCC4)n3)c2)c1,FLT3,"binding, competition with immobilised ligand",10 µM,0.35
C[C@H](c1ccnc(Nc2nc3ccc(-c4cc(N(C)C)ncn4)cc3[nH]2)c1)N1CCN(C(=O)CC(F)(F)F)CC1,FLT3 F691L/ITD,"cell-free assay, competition with immobilised ligand",0.1 µM,42
O=C(NCCCN1CCOCC1)c1ccc(Nc2nccc(-c3cc4ccccc4s3)n2)cc1,FLT3 F691L/ITD,"binding, competition with immobilised ligand",1 µM,37
N[C@@H]1CCN(c2nccc(-c3cnn4ncccc34)n2)C1,FLT3,binding,1 µM,100
c1ccc(N2CCN(Cc3nc4ccccc4[nH]3)CC2)nc1,"Receptor-type tyrosine-protein kinase FLT3 (FLT3, Homo sapiens, UniProt P36888, ITD)","binding, competition with immobilised ligand",1 µM,100
CN(CCCC(F)(F)F)c1nccc(-c2cnn3ncccc23)n1,FLT3 R834Q,binding,1 µM,100
Cc1c(C(=O)O)cc(-c2ccc(C3CCNCC3)cc2)c2ccc(-c3ccc(C(F)(F)F)cc3)cc12,FLT3 R834Q,"binding, competition with immobilised ligand",1 µM,100
